Measurements reported in paper PMC3858174 (Bioorganic & medicinal chemistry, 2013).

Assays:
Dopamine2 = Dopamine2 (Homo sapiens, UniProt P14416); assay: NIMH-PDSP binding assay, Dopamine2
Adrenergic α1A = target: T1, Adrenergic α1A (Homo sapiens, UniProt P35348); assay: NIMH-PDSP binding assay, Adrenergic α1A
T1 sequence (P35348 1-466): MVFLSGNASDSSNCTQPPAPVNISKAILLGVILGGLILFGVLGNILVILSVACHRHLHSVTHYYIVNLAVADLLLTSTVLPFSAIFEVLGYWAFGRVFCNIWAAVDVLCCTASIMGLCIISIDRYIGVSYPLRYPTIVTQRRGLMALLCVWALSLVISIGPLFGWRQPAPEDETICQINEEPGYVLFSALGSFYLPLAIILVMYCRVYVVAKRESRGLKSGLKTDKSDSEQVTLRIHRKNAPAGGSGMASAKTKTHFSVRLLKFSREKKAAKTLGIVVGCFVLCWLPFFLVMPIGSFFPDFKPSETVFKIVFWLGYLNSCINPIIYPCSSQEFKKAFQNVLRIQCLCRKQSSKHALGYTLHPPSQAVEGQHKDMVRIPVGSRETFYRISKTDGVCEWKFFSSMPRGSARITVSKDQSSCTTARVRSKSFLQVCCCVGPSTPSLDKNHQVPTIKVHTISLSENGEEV

BZP Rat Brain Site = assay: NIMH-PDSP binding assay, BZP Rat Brain Site; details: read-out: Ki BZP Rat Brain Site
Dopamine3 = Dopamine3 (Homo sapiens, UniProt P35462); assay: NIMH-PDSP binding assay, Dopamine3
Dopamine3, sequence (P35462 whole entry): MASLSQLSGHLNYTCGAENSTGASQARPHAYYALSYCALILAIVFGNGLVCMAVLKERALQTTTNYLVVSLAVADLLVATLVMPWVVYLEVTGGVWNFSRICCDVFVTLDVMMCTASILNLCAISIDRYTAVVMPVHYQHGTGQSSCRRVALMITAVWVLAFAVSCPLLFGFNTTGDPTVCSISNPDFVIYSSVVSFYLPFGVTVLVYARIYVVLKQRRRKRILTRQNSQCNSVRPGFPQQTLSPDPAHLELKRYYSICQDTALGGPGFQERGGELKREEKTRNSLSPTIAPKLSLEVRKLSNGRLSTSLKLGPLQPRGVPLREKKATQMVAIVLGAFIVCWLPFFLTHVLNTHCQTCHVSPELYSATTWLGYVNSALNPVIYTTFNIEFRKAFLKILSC

5HT7 = 5HT7 (Homo sapiens, UniProt P34969); assay: NIMH-PDSP binding assay, 5HT7
5HT7, sequence (P34969 whole entry, species assumed): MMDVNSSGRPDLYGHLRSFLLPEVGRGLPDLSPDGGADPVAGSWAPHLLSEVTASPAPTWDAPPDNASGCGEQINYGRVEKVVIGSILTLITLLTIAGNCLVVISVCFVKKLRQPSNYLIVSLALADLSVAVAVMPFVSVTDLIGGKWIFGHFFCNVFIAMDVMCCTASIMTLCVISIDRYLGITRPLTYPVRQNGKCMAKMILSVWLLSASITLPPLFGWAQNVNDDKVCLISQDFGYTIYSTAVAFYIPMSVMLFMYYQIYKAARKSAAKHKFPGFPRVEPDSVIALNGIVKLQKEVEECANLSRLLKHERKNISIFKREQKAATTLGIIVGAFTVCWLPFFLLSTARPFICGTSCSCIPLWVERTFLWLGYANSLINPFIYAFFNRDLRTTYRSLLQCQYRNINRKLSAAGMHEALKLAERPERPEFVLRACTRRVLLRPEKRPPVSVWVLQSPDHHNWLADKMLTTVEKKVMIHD

5-HT1AR [1] = details: 5-HT1AR-rich regions such as hippocampus, amygdala, cortex and cingulate regions; cited from earlier work
[2] = logPo/w by shake flask method; type: physicochemical
5-HT1AR [3] = assay: PET imaging in anesthetized baboon; type: in vivo, baboon (Papio anubis)
Outline: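 Two fasted male baboons: ketamine 10 mg/kg im, then 1.5–2.0% isoflurane via endotracheal tube, core temperature held at 37 °C. Saline iv line and arterial line placed. 10 min transmission scan, then 111 ± 18 MBq radiotracer as iv bolus. 3-D emission data collected for 180 min. MRI-coregistered regions of interest, left and right averaged.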

Stability of formulation = type: physicochemical; details: 10% ethanol-90% saline; analytical HPLC and radio-TLC

Dopamine2, sequence (P14416 whole entry): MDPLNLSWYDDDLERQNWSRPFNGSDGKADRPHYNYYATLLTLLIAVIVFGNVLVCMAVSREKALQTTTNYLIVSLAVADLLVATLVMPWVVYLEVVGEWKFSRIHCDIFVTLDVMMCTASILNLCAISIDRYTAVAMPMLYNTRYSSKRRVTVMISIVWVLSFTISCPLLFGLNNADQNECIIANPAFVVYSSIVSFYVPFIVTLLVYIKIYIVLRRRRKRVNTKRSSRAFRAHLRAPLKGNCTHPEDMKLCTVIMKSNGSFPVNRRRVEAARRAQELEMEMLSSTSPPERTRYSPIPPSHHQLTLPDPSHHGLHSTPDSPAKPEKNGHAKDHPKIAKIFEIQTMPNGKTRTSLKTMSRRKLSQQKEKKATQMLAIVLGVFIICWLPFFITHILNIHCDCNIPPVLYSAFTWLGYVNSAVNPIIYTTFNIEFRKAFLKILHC

COc1ccccc1N1CCN(CCCCn2ncc(=O)n(C)c2=O)CC1 [CUMI-101]
Ki Dopamine2 (Dopamine2): did not show any significant binding
less affinity for α1A AR in comparison to 5-HT1AR (Adrenergic α1A): 45 fold
Ki (BZP Rat Brain Site): > 10 µM
Ki Dopamine3 (Dopamine3): did not show any significant binding

Cn1c(=O)cnn(CCCCN2CCN(c3ccccc3OCCF)CC2)c1=O [FECUMI-101, 2-(4-(4-(2-(2-fluoroethoxy)phenyl)piperazin-1-yl)butyl)-4-methyl-1,2,4-triazine-3,5(2H,4H)-dione]
selectivity to 5-HT1A over 5-HT7 (5HT7): 172 fold

Cn1c(=O)cnn(CCCCN2CCN(c3ccccc3O[11CH3])CC2)c1=O [[^11C]CUMI-101]
lower BPF in comparison with [11C]WAY-100635 scans (5-HT1AR [1]): ~ 50%

Cn1c(=O)cnn(CCCCN2CCN(c3ccccc3OCC[18F])CC2)c1=O [[^18F]FECUMI-101, [18F]2-(4-(4-(2-(2-fluoroethoxy)phenyl)piperazin-1-yl)butyl)-4-methyl-1,2,4-triazine-3,5(2H,4H)-dione]
logPo/w [2]: 1.2
BBB penetration (5-HT1AR [3]; anesthetized baboon, 111 ± 18 MBq i.v.): penetrates the BBB
in vivo radio[18F]defluorination (skull image) (5-HT1AR [3]; baboon PET): No skull image
Stability of radioproduct in formulation, no significant de[18F]fluorination (Stability of formulation): up to 4 h
